Each block holds one molecule with its values, some of them ahead of it.
Legend:
[1] = Antioxidant activity assessed as hydrogen peroxide scavenging activity at 100 ug/ml relative to control; assay type: functional
[2] = molecular target: T1, Prostaglandin G/H synthase 2 (Homo sapiens) (UniProt P35354); assay: Inhibition of COX2 (unknown origin) at 10 umol/l by ELISA relative to control
T1 sequence (whole entry): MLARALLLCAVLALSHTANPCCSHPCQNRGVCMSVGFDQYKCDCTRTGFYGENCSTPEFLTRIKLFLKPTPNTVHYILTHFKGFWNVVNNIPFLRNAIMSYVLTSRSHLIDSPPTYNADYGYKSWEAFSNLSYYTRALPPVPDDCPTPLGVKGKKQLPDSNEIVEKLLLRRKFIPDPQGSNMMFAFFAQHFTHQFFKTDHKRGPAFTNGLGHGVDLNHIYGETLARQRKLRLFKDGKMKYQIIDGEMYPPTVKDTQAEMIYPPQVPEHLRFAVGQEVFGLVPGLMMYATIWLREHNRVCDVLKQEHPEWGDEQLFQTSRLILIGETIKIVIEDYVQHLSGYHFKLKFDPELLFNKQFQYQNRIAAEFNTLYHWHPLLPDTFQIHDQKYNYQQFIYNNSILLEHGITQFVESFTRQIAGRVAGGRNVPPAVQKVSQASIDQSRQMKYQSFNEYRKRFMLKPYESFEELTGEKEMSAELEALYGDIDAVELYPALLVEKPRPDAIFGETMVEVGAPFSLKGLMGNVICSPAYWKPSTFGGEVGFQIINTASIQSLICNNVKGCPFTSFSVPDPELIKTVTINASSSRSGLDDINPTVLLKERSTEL

Mus musculus [3] = assay: Antiinflammatory activity in para-xylene-induced mouse model of ear swelling assessed as inhibition in swelling rate at 100 mg/kg, po treated for 24 hrs followed by xylene addition relative to control; assay type: functional
Method in brief: (§1)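 Mouse ear edema induced by para-xylene. A single oral dose of 100 mg/kg was given at set intervals (1, 2, 3, 4, 5 or 24 h) before xylene was applied. Each group had 5 mice. The inhibition rate (%) was taken relative to the vehicle group. Indomethacin at 100 mg/kg served as the reference.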

Mus musculus [4] = assay: Antiinflammatory activity in para-xylene-induced mouse model of ear swelling assessed as inhibition in swelling rate at 50 mg/kg, po treated for 2 hrs followed by xylene addition relative to control; assay type: functional
Method in brief: (§2)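 Mouse ear edema induced by para-xylene. Oral doses were 25, 50 or 100 mg/kg, given 2 h before xylene was applied. Each group had 5 mice. The inhibition rate (%) was taken relative to the vehicle group, with indomethacin as the positive control.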

Mus musculus [5] = assay: Antiinflammatory activity in para-xylene-induced mouse model of ear swelling assessed as inhibition in swelling rate at 100 mg/kg, po treated for 5 hrs followed by xylene addition relative to control; assay type: functional; method in brief: as §1
Mus musculus [6] = assay: Antiinflammatory activity in para-xylene-induced mouse model of ear swelling assessed as inhibition in swelling rate at 100 mg/kg, po treated for 2 hrs followed by xylene addition relative to control; assay type: functional; method in brief: as §1
Mus musculus [7] = assay: Antiinflammatory activity in para-xylene-induced mouse model of ear swelling assessed as inhibition in swelling rate at 100 mg/kg, po treated for 1 hr followed by xylene addition relative to control; assay type: functional; method in brief: as §1
Mus musculus [8] = assay: Antiinflammatory activity in para-xylene-induced mouse model of ear swelling assessed as inhibition in swelling rate at 100 mg/kg, po treated for 4 hrs followed by xylene addition relative to control; assay type: functional; method in brief: as §1
Mus musculus [9] = assay: Antiinflammatory activity in para-xylene-induced mouse model of ear swelling assessed as inhibition in swelling rate at 25 mg/kg, po treated for 2 hrs followed by xylene addition relative to control; assay type: functional; method in brief: as §2
Mus musculus [10] = assay: Antiinflammatory activity in para-xylene-induced mouse model of ear swelling assessed as edema at 100 mg/kg, ip (reference value: 8.70 +/- 0.90 mg); assay type: functional
Method in brief: (§3)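 Mouse ear swelling induced by para-xylene. Dosing was 100 mg/kg intraperitoneal with DMSO as vehicle, and the vehicle group was also given 100. Each group had 5 mice. Edema was recorded in mg as mean ± S.D., and the inhibition rate (%) was taken relative to the vehicle group. Indomethacin at 100 mg/kg served as the reference.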

Mus musculus [11] = assay: Antiinflammatory activity in para-xylene-induced mouse model of ear swelling assessed as inhibition in swelling rate at 100 mg/kg, po treated for 3 hrs followed by xylene addition relative to control; assay type: functional; method in brief: as §1
Mus musculus [12] = assay: Antiinflammatory activity in para-xylene-induced mouse model of ear swelling assessed as inhibition in swelling rate at 100 mg/kg, ip relative to control; assay type: functional; method in brief: as §3
[13] = Antioxidant activity assessed as ABTS radical scavenging activity by spectrophotometric analysis; assay type: functional
Method in brief: (§4)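 Radical scavenging by ABTS, DPPH or hydroxyl radical, read spectrophotometrically. Activity was calculated from the percentage decrease in absorbance, with resveratrol as the positive control. Values are given with the standard deviation (SD).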

[14] = Antioxidant activity assessed as DPPH radical scavenging activity by spectrophotometric analysis; assay type: functional; method in brief: as §4
[15] = Antioxidant activity assessed as hydroxyl radical scavenging activity by spectrophotometric analysis; assay type: functional; method in brief: as §4

SMILES: C/C(=N\c1ccc([N+](=O)[O-])cc1)N1N=C(c2ccc(-c3ccccc3)cc2)OC1c1ccccc1O (stereo not given)
Activity [1]: < 51.2%

inhibition [2]: 35%
SMILES: Cc1cccc(-c2nnc(COc3ccc(/C=N/Nc4nc5ccccc5s4)cc3)o2)c1

SMILES: COc1ccc2c(c1)c(CC(=O)O)c(C)n2C(=O)c1ccc(Cl)cc1 [INDOMETHACIN]
inhibition in vivo at 100 mg/kg (Mus musculus [3]): 12.5%
inhibition in vivo at 50 mg/kg (Mus musculus [4]): 25.9%
inhibition in vivo at 100 mg/kg (Mus musculus [5]): 19.2%
inhibition in vivo at 100 mg/kg (Mus musculus [6]): 52.3 to 58.3%
inhibition in vivo at 100 mg/kg (Mus musculus [7]): 25.3%
inhibition in vivo at 100 mg/kg (Mus musculus [8]): 30.4%
inhibition in vivo at 25 mg/kg (Mus musculus [9]): 19.1%
Activity (Mus musculus [10]): 5.15 mg
inhibition in vivo at 100 mg/kg (Mus musculus [11]): 46.1%
inhibition in vivo at 100 mg/kg (Mus musculus [12]): 43.6%

IC50 [13]: 1420 µM
IC50 [14]: 990 µM
IC50 [15]: 370000 µM
SMILES: Oc1ccc(/C=C/c2cc(O)cc(O)c2)cc1 [RESVERATROL]

Reference: ChEMBL document CHEMBL4622871, “Synthesis, biological evaluation of benzothiazole derivatives bearing a 1,3,4-oxadiazole moiety as potential anti-oxidant and anti-inflammatory agents” (Bioorg Med Chem Lett, 2020)
